HCV NS3 hel inh: HCV NS3 helicase inhibition; 0.56% of 290,000 active; AID 1800; NS3 helicase DNA unwinding, Cy5 molecular beacon fluorescence; inhibition, % at 10.9 µM;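 active = inhibition above the mean of all tested compounds plus 3 SD, set per campaign, cut at about 35% in these data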
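Measured by: Cy5 fluorescence, 0 and 60 min reads / Assay system: NS3 helicase fragment of HCV / Control set: low DMSO, high thioflavine S at 110 µM / Times: 1 h reaction at 25 °C, ATP-initiated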
HCV core dimer: HCV core protein dimerization inhibition | inhibition, % at 5 µM | 0.33% of 300,000 active | AID 1899 | TR-FRET GST/Flag-core106 dimerization, 1536-well;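 active = inhibition above the mean of all tested compounds plus 3 SD, set per screening campaign, cut at about 45% in these data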
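Assay system: tagged HCV core106 pair (GST and Flag); medium: KF-containing HEPES buffer, pH 7.45, DTT, CHAPS, BSA; also added: Eu donor and XL665 acceptor anti-tag antibodies; dosing: 5 µM single dose; timing: compound-protein-antibody incubation 4 h at 22.5 °C; signal: TR-FRET 671 and 617 nm emission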
PABP FP inh: blocks human PABP binding to poly(A) RNA; fluorescence polarization; inhibition, % at 35 µM; 1% of 290,000 active; AID 2014;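 note: calls also rest on retests at 20 µM and on dose response follow-up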
FID counter: displaces DNA intercalator in HCV helicase counter-screen; DNA fluorescent intercalator displacement, fluorescence; inhibition, % at 7.9 µM; 0.17% of 290,000 active; in the data active = inhibition above about 37%;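 note: higher means more ethidium bromide displaced from hairpin DNA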
PABP1 MLLE inh: inhibitors of microRNA-mediated deadenylation, human PABP1 MLLE binding | GST-MLLE / FITC-PAM2 fluorescence polarization | 0.36% of 360,000 active | inhibition, % at 20 µM; in the data active = inhibition above about 35%, passing the limit was not always enough
eIF4H inh: inhibitors of RNA binding by human eIF4H; Q15056; eIF4H fluorescence polarization binding assay; inhibition, % at 35 µM; 0.94% of 290,000 active; AID 2012;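 note: calls also rest on retests at 20 µM and on dose response follow-up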
A number is an active result. In the library only some 2% were active in any assay of this set; here they are far more common. Unless noted, the rule behind the calls is not given here.

For O=[N+]([O-])CC(=Nc1ccc(Cl)cc1)N/N=C\c1oc(O)c2ccccc12 the results were HCV NS3 hel inh inactive, HCV core dimer 61, PABP FP inh inactive, FID counter inactive, PABP1 MLLE inh inactive and eIF4H inh inactive.
`O=C(/C=C/c1ccco1)Nc1ccc(Cl)c(S(=O)(=O)N2CCOCC2)c1` gave HCV NS3 hel inh inactive, HCV core dimer inactive, PABP FP inh inactive, FID counter inactive, PABP1 MLLE inh inactive and eIF4H inh inactive.
Screening O=C(O)c1ccccc1N=Nc1c(O)[nH]c2ccc([N+](=O)[O-])cc12 returned HCV NS3 hel inh inactive, HCV core dimer inactive, PABP FP inh inactive, FID counter inactive, PABP1 MLLE inh inactive and eIF4H inh inactive.
N#CCC(=O)Nc1ccc(C(=O)N2CCN(c3ccccn3)CC2)cc1 was read as HCV NS3 hel inh inactive, HCV core dimer inactive, PABP FP inh inactive, FID counter inactive, PABP1 MLLE inh inactive and eIF4H inh inactive.
`Cc1cc(C(=O)NCc2ccc(C(=O)O)o2)c(C)o1` gave HCV NS3 hel inh inactive, HCV core dimer inactive, PABP FP inh 29.1, FID counter inactive, PABP1 MLLE inh inactive and eIF4H inh inactive.
`CCOC(=O)c1sc(NC(=S)NC(=O)C2CCCC2)cc1C` gave HCV NS3 hel inh inactive, HCV core dimer 46, PABP FP inh inactive, FID counter inactive, PABP1 MLLE inh inactive and eIF4H inh inactive.
Screening COc1cccc(N2CCN(Cc3nc4ccccc4c(=O)[nH]3)CC2)c1 returned HCV NS3 hel inh inactive, HCV core dimer inactive, PABP FP inh inactive, FID counter inactive, PABP1 MLLE inh inactive and eIF4H inh inactive.
For CCCn1c(N)c(C(=O)CSc2ncn[nH]2)c(=O)n(C)c1=O the results were PABP1 MLLE inh inactive.
For CCN(CC)CCn1c(=N)n(CC(O)COc2ccccc2)c2ccccc21 (centres undefined) the results were HCV NS3 hel inh inactive, HCV core dimer inactive, PABP FP inh inactive, FID counter 37, PABP1 MLLE inh inactive and eIF4H inh inactive.
CCc1ccccc1NC(=O)CCS(=O)(=O)c1ccc(OC)cc1 was read as HCV NS3 hel inh inactive, HCV core dimer inactive, PABP FP inh inactive, FID counter inactive, PABP1 MLLE inh inactive and eIF4H inh 54.1.
Screening NNC(=O)c1oc2nc(-c3cccs3)cc(-c3ccco3)c2c1N returned HCV NS3 hel inh inactive, HCV core dimer inactive, PABP FP inh 22, FID counter inactive, PABP1 MLLE inh inactive and eIF4H inh inconclusive.
For O=C(N/N=C/c1sc(=O)[nH]c1-[n+]1ccc2ccccc2c1)c1ccccc1[O-] the results were HCV NS3 hel inh inactive, HCV core dimer inactive, FID counter inactive and PABP1 MLLE inh inactive.
For CN(C(=O)COC(=O)c1ccccc1SCC(=O)N1CCCC1)C1(C#N)CCCCC1 the results were PABP1 MLLE inh inactive.
For Cn1cccc1/C=C1\CCC/C(=C\c2cccn2C)C1=O the results were HCV NS3 hel inh inactive, HCV core dimer inactive, PABP FP inh 61, FID counter inactive, PABP1 MLLE inh inactive and eIF4H inh 52.
For N#Cc1ccccc1OCC(=O)Nc1ccc2c(c1)OCO2 the results were PABP1 MLLE inh inactive.
For O=C1CC(=O)N(c2ccccc2)c2ccccc21 the results were HCV NS3 hel inh inactive, HCV core dimer inactive, PABP FP inh inactive, FID counter inactive, PABP1 MLLE inh inactive and eIF4H inh inactive.
For O=C1OC(c2ccccc2)=N/C1=C\C=C\c1ccco1 the results were HCV NS3 hel inh inactive, HCV core dimer inactive, PABP FP inh inactive, FID counter inactive, PABP1 MLLE inh inactive and eIF4H inh inactive.
Screening Cc1sc2nc3ccc(NCc4ccco4)nn3c(=O)c2c1C returned HCV NS3 hel inh inactive, HCV core dimer inactive, PABP FP inh inactive, FID counter inactive, PABP1 MLLE inh 40.5 and eIF4H inh inactive.
Screening Cc1cc(C)c(C(O)c2ncc(-c3ccccc3Cl)[nH]2)c(C)c1 (centres undefined) returned PABP1 MLLE inh inactive.
Screening CCN(CC)c1ncnc2c1[nH]c1ccccc12 returned HCV NS3 hel inh inactive, HCV core dimer inactive, PABP FP inh active, FID counter inactive, PABP1 MLLE inh inactive and eIF4H inh 71.5.
O=C1C2C3C=CC(C4CC34)C2C(=O)N1/N=C/c1ccc(-c2ccc(F)cc2[N+](=O)[O-])o1 (centres undefined) was read as HCV NS3 hel inh inactive, HCV core dimer inactive, PABP FP inh inactive, FID counter inactive, PABP1 MLLE inh inactive and eIF4H inh inactive.
Cn1cc(C(=O)Nc2ccc(C#N)cc2)c2ccccc2c1=O was read as HCV NS3 hel inh inactive, HCV core dimer inactive, PABP FP inh inactive, FID counter inactive, PABP1 MLLE inh inactive and eIF4H inh inactive.
For O=c1cc(CO)oc(C(Nc2ccccn2)c2ccc(F)cc2)c1O (centres undefined) the results were HCV NS3 hel inh inactive, HCV core dimer inactive, PABP FP inh inactive, FID counter inactive, PABP1 MLLE inh inactive and eIF4H inh inactive.
For O=S(=O)(c1ccc(Oc2ncnc3scc(-c4ccccc4)c23)cc1)N1CCOCC1 the results were HCV NS3 hel inh inactive, HCV core dimer 50.4, PABP FP inh inactive, FID counter inactive, PABP1 MLLE inh inactive and eIF4H inh inactive.
`CC(NC(=S)Nc1ccccc1C(F)(F)F)C1CC2CCC1C2` (centres undefined) gave HCV NS3 hel inh inactive, HCV core dimer inactive, PABP FP inh inactive, FID counter inactive, PABP1 MLLE inh 46 and eIF4H inh inactive.
`CC(C)C(=O)NC(=S)Nc1c(Cl)ccc2nsnc12` gave HCV NS3 hel inh inactive, HCV core dimer inactive, PABP FP inh 73.2, FID counter inactive, PABP1 MLLE inh inactive and eIF4H inh 78.6.
Screening CCC(CC)C(=O)Nc1cc([N+](=O)[O-])ccc1Cl returned HCV NS3 hel inh inactive, HCV core dimer inactive, PABP FP inh 68, FID counter inactive, PABP1 MLLE inh inactive and eIF4H inh inactive.
O=C(CCCCC(=O)NN=Cc1ccc2c(c1)CCC2)NN=Cc1ccc2c(c1)CCC2 was read as PABP1 MLLE inh inactive.
Cc1ccc(C(=O)O)cc1-c1ccc(/C=C2/NC(=O)N(c3ccccc3)C2=O)o1 was read as HCV NS3 hel inh inactive, HCV core dimer inactive, PABP FP inh 78.9, FID counter inactive, PABP1 MLLE inh inactive and eIF4H inh 78.7.
For Nc1c(S(=O)(=O)c2cccc(Cl)c2)c2nc3ccccc3nc2n1/N=C/c1ccc(O)c(O)c1 the results were HCV NS3 hel inh inactive, HCV core dimer 71, PABP FP inh inactive, FID counter inactive and eIF4H inh inactive.
For CS(=O)(=O)C1=NSC2=NC(=O)/C(=C\c3cccn3-c3ccccc3Cl)C(=N)N21 the results were HCV NS3 hel inh inactive, HCV core dimer inactive, PABP FP inh inactive, FID counter inactive, PABP1 MLLE inh inactive and eIF4H inh inactive.
